{"source": "ChEMBL document CHEMBL1157416", "about": "“Novel open-chain cytochalsins from the marine-derived fungus Spicaria elegans” (J Nat Prod, 2008)", "format_in_all_cases": "functional, cell-based", "key": {"P388": {"system": "P388", "experiment": "Cytotoxicity against mouse P388 cells after 72 hrs by MTT assay", "conditions": "P388, 72 h", "procedure,_shortened": "(§1)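 Cells grown in RPMI-1640 with 10% FBS, 5% CO2/95% air, 37 °C; plated at 5 × 10^4 cells/mL, preincubated 24 h, then compounds added in DMSO at several concentrations for 72 h. MTT (5 mg/mL) added for 4 h, medium replaced by DMSO to dissolve formazan, absorbance read at 570 nm; IC50 values reported.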"}, "A549": {"system": "A549", "experiment": "Cytotoxicity against human A549 cells after 72 hrs by MTT assay", "conditions": "A549, 72 h", "procedure,_shortened": "as §1"}, "HL-60": {"system": "HL-60", "experiment": "Cytotoxicity against human HL60 cells after 72 hrs by MTT assay", "conditions": "HL-60, 72 h", "procedure,_shortened": "as §1"}, "Bel-7402": {"system": "Bel-7402", "experiment": "Cytotoxicity against human BEL-7402 cells after 72 hrs by MTT assay", "conditions": "Bel-7402, 72 h", "procedure,_shortened": "as §1"}}, "note": "pIC50: −log10 of the molar value.", "data": [{"smiles": "C/C1=C/CC(=O)O[C@@]23C(=O)N[C@@H](Cc4ccc(O)cc4)[C@@H]2[C@H](C)[C@@]2(C)O[C@H]2[C@@H]3/C=C/C[C@H](C)C1=O", "values": [{"measurement": "pIC50", "setting": "P388", "result": 4.10}, {"measurement": "pIC50", "setting": "A549", "result": 4.02}, {"measurement": "pIC50", "setting": "HL-60", "result": 4.18}, {"measurement": "pIC50", "setting": "Bel-7402", "result": 4.03}]}, {"smiles": "C=C1[C@@H](C)[C@H]2[C@H](Cc3ccccc3)NC(=O)[C@@]2(O)[C@@H](/C=C/C[C@H](C)[C@@H](O)[C@@H](C)O)[C@@H]1O", "note": "[CYTOCHALASIN Z10]", "values": [{"measurement": "pIC50", "setting": "P388", "result": "< 4.00"}, {"measurement": "pIC50", "setting": "A549", "result": 5.02}, {"measurement": "pIC50", "setting": "HL-60", "result": 4.16}, {"measurement": "pIC50", "setting": "Bel-7402", "result": "< 4.00"}]}, {"smiles": "C=C1[C@@H](C)[C@H]2[C@H](Cc3ccccc3)NC(=O)[C@@]2(O)[C@@H](/C=C/C[C@H](C)C(=O)[C@H](C)O)[C@@H]1O", "note": "[CYTOCHALASIN Z11]", "values": [{"measurement": "pIC50", "setting": "P388", "result": 4.16}, {"measurement": "pIC50", "setting": "A549", "result": 5.37}, {"measurement": "pIC50", "setting": "HL-60", "result": 4.35}, {"measurement": "pIC50", "setting": "Bel-7402", "result": "< 4.00"}]}, {"smiles": "CC1=C(C)[C@H]2[C@H](Cc3ccccc3)NC(=O)[C@@]2(O)[C@@H](/C=C/C[C@H](C)[C@@H](O)[C@@H](C)O)[C@@H]1O", "note": "[CYTOCHALASIN Z12]", "values": [{"measurement": "pIC50", "setting": "P388", "result": "< 4.00"}, {"measurement": "pIC50", "setting": "A549", "result": 4.04}, {"measurement": "pIC50", "setting": "HL-60", "result": 4.05}, {"measurement": "pIC50", "setting": "Bel-7402", "result": "< 4.00"}]}, {"smiles": "CC1=C(C)[C@H]2[C@H](Cc3ccccc3)NC(=O)[C@@]2(O)[C@@H](/C=C/C[C@H](C)C(=O)[C@H](C)O)[C@@H]1O", "note": "[CYTOCHALASIN Z13]", "values": [{"measurement": "pIC50", "setting": "P388", "result": 4.17}, {"measurement": "pIC50", "setting": "A549", "result": 4.12}, {"measurement": "pIC50", "setting": "HL-60", "result": 4.10}, {"measurement": "pIC50", "setting": "Bel-7402", "result": 4.06}]}, {"smiles": "CC(=O)[C@@H](O)[C@@H](C)C/C=C/[C@H]1[C@H](O)C(C)=C(C)[C@H]2[C@H](Cc3ccccc3)NC(=O)[C@@]12O", "note": "[CYTOCHALASIN Z14]", "values": [{"measurement": "pIC50", "setting": "P388", "result": "< 4.00"}, {"measurement": "pIC50", "setting": "A549", "result": "< 4.00"}, {"measurement": "pIC50", "setting": "HL-60", "result": "< 4.00"}, {"measurement": "pIC50", "setting": "Bel-7402", "result": "< 4.00"}]}, {"smiles": "CC(=O)[C@H](O)[C@@H](C)C/C=C/[C@H]1[C@H](O)C(C)=C(C)[C@H]2[C@H](Cc3ccccc3)NC(=O)[C@@]12O", "note": "[CYTOCHALASIN Z15]", "values": [{"measurement": "pIC50", "setting": "P388", "result": "< 4.00"}, {"measurement": "pIC50", "setting": "A549", "result": "< 4.00"}, {"measurement": "pIC50", "setting": "HL-60", "result": "< 4.00"}, {"measurement": "pIC50", "setting": "Bel-7402", "result": "< 4.00"}]}]}
